Laboratory results from ChEMBL document CHEMBL1156768, “The structure-activity relationship of the antimalarial ozonide arterolane (OZ277)” (J Med Chem, 2010).
Converted amounts (≈) assume the structure as drawn.

Columns and labels:
[1] = system: Plasmodium berghei; assay: Antiplasmodial activity against Plasmodium berghei infected in NMRI mice (Mus musculus) assessed as reduction of parasitaemia level at 10 mg/kg, perorally administered 1 day after post-infection measured after 3 days post-infection; format: functional; parameters: scale not given: the % may be the effect or the level left; details: route oral
Procedure, shortened: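 Groups of five NMRI mice infected with P. berghei received a single oral dose on day 1 postinfection. Read-out was percent reduction in parasitemia on day 3 postinfection. Individual measurements differed by less than 10%.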

[2] = system: Plasmodium falciparum; assay: Antimalarial activity against chloroquine-resistant Plasmodium falciparum K1 infected in human A+ erythrocytes assessed as [3H]hypoxanthine incorporation by semiautomated micro dilution assay; format: functional, organism-based
[3] = system: Plasmodium falciparum; assay: Antimalarial activity against chloroquine-sensitive Plasmodium falciparum NF54 infected in human A+ erythrocytes assessed as [3H]hypoxanthine incorporation by semi-automated micro dilution assay; format: functional, organism-based
[4] = Half life in Sprague-Dawley rat at 2.5 to 3.5 mg/kg, iv; format: ADME, organism-based; parameters: dose 2.5-3.5 mg/kg, route intravenous; details: in vivo
Procedure, shortened: (§1)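 Rats received an IV infusion over 5-10 min through a jugular cannula at 2.5-3.5 mg/kg, in DMSO/aqueous buffer or propylene glycol/ethanol/water. Oral gavage used aqueous suspensions in HPMC or CMC with 0.4% Tween 80 and 0.5% benzyl alcohol. Carotid blood was sampled, and plasma was acetonitrile-precipitated and measured by LC/MS against plasma calibration standards. Values are averages of 2-3 determinations.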

[5] = Plasma clearance in Sprague-Dawley rat at 2.5 to 3.5 mg/kg, iv; format: ADME, organism-based; parameters: dose 2.5-3.5 mg/kg, route intravenous; procedure, shortened: as §1
[6] = system: Plasmodium berghei; assay: Antiplasmodial activity against Plasmodium berghei infected in NMRI mice (Mus musculus) assessed as mice (Mus musculus) survival days at 3 mg/kg, perorally daily once for 3 consecutive days measured after 4 days post-infection; format: functional; details: route oral
Procedure, shortened: (§2)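 P. berghei-infected NMRI mice, in groups of five, were dosed orally at 3 mg/kg on days +1, +2 and +3 postinfection. Parasitemia reduction, survival time and cure were scored.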

[7] = Oral bioavailability in Sprague-Dawley rat; format: ADME, organism-based; details: in vivo; procedure, shortened: as §1
[8] = system: Plasmodium berghei; assay: Antiplasmodial activity against Plasmodium berghei infected in NMRI mice (Mus musculus) assessed as curing of parasitaemia at 3 mg/kg, perorally daily once for 3 consecutive days measured after 30 days post-infection; format: functional; details: route oral; procedure, shortened: as §2
[9] = system: Plasmodium berghei; assay: Antiplasmodial activity against Plasmodium berghei infected in NMRI mice (Mus musculus) assessed as reduction of parasitaemia level at 3 mg/kg, perorally daily once for 3 consecutive days measured after 4 days post-infection; format: functional; parameters: scale not given: the % may be the effect or the level left; details: route oral; procedure, shortened: as §2
[10] = Volume of distribution in Sprague-Dawley rat at 2.5 to 3.5 mg/kg, iv; format: ADME, organism-based; parameters: dose 2.5-3.5 mg/kg, route intravenous; details: in vivo; procedure, shortened: as §1
[11] = Blood clearance in Sprague-Dawley rat at 2.5 to 3.5 mg/kg, iv; format: ADME, organism-based; parameters: dose 2.5-3.5 mg/kg, route intravenous; details: whole blood; procedure, shortened: as §1
[12] = target: Cytochrome P450 2C9 (Homo sapiens, UniProt P11712); assay: Inhibition of human CYP2C9 up to 50 uM; format: ADME
[13] = system: Rattus norvegicus; assay: Liver toxicity in Sprague-Dawley rat at 300 mg/kg, po daily once for 5 days; format: organism-based; parameters: dose 300 mg/kg, route oral; details: in vivo, 120 h
Procedure, shortened: (§3)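 Preliminary toxicology was run in male rats given daily oral doses for five days.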

[14] = system: Rattus norvegicus; assay: Neurotoxicity in Sprague-Dawley rat at 300 mg/kg, po daily once for 5 days; format: toxicity, organism-based; parameters: dose 300 mg/kg, route oral; details: in vivo, 120 h; procedure, shortened: as §3
[15] = system: Rattus norvegicus; assay: Lymphatic organ toxicity in Sprague-Dawley rat at 300 mg/kg, po daily once for 5 days; format: organism-based; parameters: dose 300 mg/kg, route oral; details: in vivo, 120 h; procedure, shortened: as §3
[16] = target: Cytochrome P450 3A4 (Homo sapiens, UniProt P08684); assay: Inhibition of human CYP3A4 up to 50 uM; format: ADME
[17] = system: Rattus norvegicus; assay: Renal toxicity in Sprague-Dawley rat at 300 mg/kg, po daily once for 5 days; format: organism-based; parameters: dose 300 mg/kg, route oral; details: in vivo, 120 h; procedure, shortened: as §3
[18] = target: Cytochrome P450 2D6 (Homo sapiens, UniProt P10635); assay: Inhibition of human CYP2D6 up to 50 uM; format: ADME
[19] = Partition coefficient, log D in octanol/buffer at pH 7.4 by chromatographic method; format: physicochemical

Sequence of Cytochrome P450 2D6 (P10635 whole entry): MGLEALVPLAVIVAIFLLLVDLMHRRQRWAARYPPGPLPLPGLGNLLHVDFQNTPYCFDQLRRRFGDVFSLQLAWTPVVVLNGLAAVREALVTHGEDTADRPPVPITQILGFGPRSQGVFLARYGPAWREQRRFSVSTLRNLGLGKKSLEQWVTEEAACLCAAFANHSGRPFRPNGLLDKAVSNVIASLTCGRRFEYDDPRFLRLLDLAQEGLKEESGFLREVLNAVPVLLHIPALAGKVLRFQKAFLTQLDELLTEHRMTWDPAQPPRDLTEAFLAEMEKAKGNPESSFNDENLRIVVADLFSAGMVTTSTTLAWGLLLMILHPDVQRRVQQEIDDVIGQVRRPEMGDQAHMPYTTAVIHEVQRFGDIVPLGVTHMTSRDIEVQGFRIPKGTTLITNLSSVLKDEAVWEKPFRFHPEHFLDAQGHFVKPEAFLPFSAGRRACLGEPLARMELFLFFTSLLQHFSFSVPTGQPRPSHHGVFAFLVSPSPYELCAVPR
Sequence of Cytochrome P450 2C9 (P11712 whole entry): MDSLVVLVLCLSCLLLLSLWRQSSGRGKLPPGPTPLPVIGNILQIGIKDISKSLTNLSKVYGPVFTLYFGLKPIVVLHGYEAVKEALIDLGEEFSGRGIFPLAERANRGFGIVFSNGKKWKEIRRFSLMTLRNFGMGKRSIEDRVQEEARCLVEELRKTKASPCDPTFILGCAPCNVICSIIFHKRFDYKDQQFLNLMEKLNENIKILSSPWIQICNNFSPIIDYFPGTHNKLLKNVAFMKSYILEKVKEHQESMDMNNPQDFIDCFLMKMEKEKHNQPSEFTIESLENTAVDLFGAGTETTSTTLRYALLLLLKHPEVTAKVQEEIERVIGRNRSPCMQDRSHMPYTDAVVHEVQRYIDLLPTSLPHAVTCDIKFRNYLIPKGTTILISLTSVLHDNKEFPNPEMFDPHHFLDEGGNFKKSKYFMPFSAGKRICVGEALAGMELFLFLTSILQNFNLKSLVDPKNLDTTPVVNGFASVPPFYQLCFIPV
Sequence of Cytochrome P450 3A4 (P08684 whole entry): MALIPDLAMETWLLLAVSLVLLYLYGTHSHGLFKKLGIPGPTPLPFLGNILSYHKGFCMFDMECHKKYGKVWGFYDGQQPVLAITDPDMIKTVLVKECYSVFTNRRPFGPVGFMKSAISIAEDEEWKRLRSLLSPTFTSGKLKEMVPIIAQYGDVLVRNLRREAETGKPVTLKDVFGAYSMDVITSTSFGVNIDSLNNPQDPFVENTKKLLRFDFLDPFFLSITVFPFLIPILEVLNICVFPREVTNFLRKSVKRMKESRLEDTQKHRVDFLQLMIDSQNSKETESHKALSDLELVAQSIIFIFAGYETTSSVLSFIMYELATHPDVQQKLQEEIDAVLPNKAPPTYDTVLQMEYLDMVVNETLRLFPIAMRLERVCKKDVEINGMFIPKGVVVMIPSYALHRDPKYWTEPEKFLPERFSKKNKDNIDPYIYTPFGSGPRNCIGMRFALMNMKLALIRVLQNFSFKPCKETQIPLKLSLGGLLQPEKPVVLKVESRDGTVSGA

SMILES	Activity [1]	IC50 [2]	IC50 [3]	other results
O=C(O)C[C@H]1CC[C@]2(CC1)OO[C@]1(O2)C2CC3CC(C2)CC1C3	95%	34 ng/mL (≈ 105 nM)	45 ng/mL (≈ 140 nM)	
Cc1ccc(S(=O)(=O)O)cc1.NCCNC(=O)C[C@H]1CC[C@]2(CC1)OO[C@]1(O2)C2CC3CC(C2)CC1C3	99.9%			
CC(C)(N)CNC(=O)NC[C@H]1CC[C@]2(CC1)OO[C@]1(O2)C2CC3CC(C2)CC1C3.Cc1ccc(S(=O)(=O)O)cc1	97%	3.2 ng/mL	3.5 ng/mL	
CC(C)(N)Cn1nnnc1C[C@H]1CC[C@]2(CC1)OO[C@]1(O2)C2CC3CC(C2)CC1C3	98%	2.3 ng/mL (≈ 5.51 nM)	1.5 ng/mL (≈ 3.59 nM)	
Cc1ccc(S(=O)(=O)O)cc1.NC1(CNC(=O)C[C@H]2CC[C@]3(CC2)OO[C@]2(O3)C3CC4CC(C3)CC2C4)CC1	99.9%	0.4 ng/mL	0.52 ng/mL	
CC(C)(CN)CNC(=O)C[C@H]1CC[C@]2(CC1)OO[C@]1(O2)C2CC3CC(C2)CC1C3.CS(=O)(=O)O	99.9%	0.46 ng/mL	0.49 ng/mL	
CC(C)(N)CNC(=O)N[C@H]1CC[C@]2(CC1)OO[C@]1(O2)C2CC3CC(C2)CC1C3.Cc1ccc(S(=O)(=O)O)cc1	63%	8.4 ng/mL	6.2 ng/mL	
O=C(C[C@H]1CC[C@]2(CC1)OO[C@]1(O2)C2CC3CC(C2)CC1C3)N1CCN(CCO)CC1	96%	1 ng/mL (≈ 2.3 nM)	0.9 ng/mL (≈ 2.07 nM)	
CC(C)(N)CNC(=O)[C@H]1CC[C@@]2(CC1)OO[C@@]1(O2)C2CC3CC(C2)CC1C3.Cc1ccc(S(=O)(=O)O)cc1	84%	1.4 ng/mL	0.74 ng/mL	
NC(=O)CNC(=O)C[C@H]1CC[C@]2(CC1)OO[C@]1(O2)C2CC3CC(C2)CC1C3	99.6%	3.9 ng/mL (≈ 10.3 nM)	3.6 ng/mL (≈ 9.51 nM)	
CC(C)(N)CNC(=O)CC[C@H]1CC[C@]2(CC1)OO[C@]1(O2)C2CC3CC(C2)CC1C3.Cc1ccc(S(=O)(=O)O)cc1	>99.9%	0.55 ng/mL	0.82 ng/mL	half-life [4]: 60 min; clearance [5]: 134 mL/min/kg; Survival [6]: 24.4 days; bioavailability [7]: 32%; Activity [8]: 0%; Activity [9]: >99.9%; Vd [10]: 12 L/kg
CS(=O)(=O)N1CCN(C(=O)C[C@H]2CC[C@]3(CC2)OO[C@]2(O3)C3CC4CC(C3)CC2C4)CC1	<40%			
Cc1ccc(S(=O)(=O)O)cc1.O=C(C[C@H]1CC[C@]2(CC1)OO[C@]1(O2)C2CC3CC(C2)CC1C3)N1CCNCC1	>99.9%	0.21 ng/mL	0.24 ng/mL	half-life [4]: 102 min; clearance [5]: 168 mL/min/kg; clearance [11]: 56.3 mL/min/kg; bioavailability [7]: 37%; Activity [8]: 0%; Activity [9]: >99.9%; Vd [10]: 25 L/kg
NC(=O)C1CCN(C(=O)C[C@H]2CC[C@]3(CC2)OO[C@]2(O3)C3CC4CC(C3)CC2C4)CC1	86%		1.7 ng/mL (≈ 3.93 nM)	
CC(C)(N)CNC(=O)OC[C@H]1CC[C@]2(CC1)OO[C@]1(O2)C2CC3CC(C2)CC1C3.Cc1ccc(S(=O)(=O)O)cc1	>99.9%	0.22 ng/mL	0.36 ng/mL	Survival [6]: 9.8 days; Activity [8]: 0%; Activity [9]: >99.9%
O=CN1CCN(C(=O)C[C@H]2CC[C@]3(CC2)OO[C@]2(O3)C3CC4CC(C3)CC2C4)CC1	99.8%	0.39 ng/mL (≈ 0.932 nM)	0.63 ng/mL (≈ 1.51 nM)	
CC(C)(N)CNC(=O)C[C@H]1CC[C@@]2(CC1)OO[C@@]1(O2)C2CC3CC(C2)CC1C3.Cc1ccc(S(=O)(=O)O)cc1	96%	1.7 ng/mL	1.5 ng/mL	half-life [4]: 37 min; clearance [5]: 298 mL/min/kg; bioavailability [7]: 15%; Vd [10]: 16 L/kg

SMILES	Activity [1]	IC50 [2]	IC50 [3]	other results
Cc1ccc(S(=O)(=O)O)cc1.N[C@H]1CC[C@H](NC(=O)C[C@H]2CC[C@]3(CC2)OO[C@]2(O3)C3CC4CC(C3)CC2C4)CC1	>99.9%			Survival [6]: 22 days; Activity [8]: 0%; Activity [9]: >99.9%
O=C(O)C1CCN(C(=O)C[C@H]2CC[C@]3(CC2)OO[C@]2(O3)C3CC4CC(C3)CC2C4)CC1		19 ng/mL (≈ 43.8 nM)	27 ng/mL (≈ 62.3 nM)	
O=C(C[C@H]1CC[C@]2(CC1)OO[C@]1(O2)C2CC3CC(C2)CC1C3)NO	97%	1.4 ng/mL (≈ 4.15 nM)	2 ng/mL (≈ 5.93 nM)	
O=C1CN(C(=O)C[C@H]2CC[C@]3(CC2)OO[C@]2(O3)C3CC4CC(C3)CC2C4)CCN1	99.2%	0.6 ng/mL (≈ 1.48 nM)	0.89 ng/mL (≈ 2.2 nM)	
O=C(C[C@H]1CC[C@]2(CC1)OO[C@]1(O2)C2CC3CC(C2)CC1C3)N1CCS(=O)(=O)CC1	<40%			
Cc1ccc(S(=O)(=O)O)cc1.NC1CCN(C(=O)C[C@H]2CC[C@]3(CC2)OO[C@]2(O3)C3CC4CC(C3)CC2C4)CC1	>99.9%		0.39 ng/mL	Activity [12]: Not Active; half-life [4]: 83 min; Activity [13]: Non-toxic; clearance [5]: 157 mL/min/kg; Survival [6]: 27 days; Activity [14]: Non-toxic; Activity [15]: Non-toxic; clearance [11]: 39.1 mL/min/kg; Activity [16]: Not Active; bioavailability [7]: 78%; Activity [17]: Non-toxic; Activity [8]: 60%; Activity [9]: >99.9%; Vd [10]: 19 L/kg; Activity [18]: Not Active
CC(C)(N)CNC(=O)[C@H]1CC[C@]2(CC1)OO[C@]1(O2)C2CC3CC(C2)CC1C3.Cc1ccc(S(=O)(=O)O)cc1	96%	0.66 ng/mL	0.25 ng/mL	
O=C(C[C@H]1CC[C@]2(CC1)OO[C@]1(O2)C2CC3CC(C2)CC1C3)N1CCCCC1		1.6 ng/mL (≈ 4.11 nM)	1.6 ng/mL (≈ 4.11 nM)	
O=C(C[C@H]1CC[C@]2(CC1)OO[C@]1(O2)C2CC3CC(C2)CC1C3)N1CCC(O)CC1	99.7%	0.49 ng/mL (≈ 1.21 nM)	0.76 ng/mL (≈ 1.87 nM)	half-life [4]: 660 min; clearance [5]: 37 mL/min/kg; bioavailability [7]: 5%; Vd [10]: 36 L/kg
O=C(C[C@H]1CC[C@]2(CC1)OO[C@]1(O2)C2CC3CC(C2)CC1C3)N1CCOCC1	99.8%	1.7 ng/mL (≈ 4.34 nM)	3 ng/mL (≈ 7.66 nM)	
NC(=O)C[C@H]1CC[C@]2(CC1)OO[C@]1(O2)C2CC3CC(C2)CC1C3	97%	0.91 ng/mL (≈ 2.83 nM)	1.1 ng/mL (≈ 3.42 nM)	
Cc1ccc(S(=O)(=O)O)cc1.NCCCNC(=O)C[C@H]1CC[C@]2(CC1)OO[C@]1(O2)C2CC3CC(C2)CC1C3	99.9%	3.5 ng/mL	2.3 ng/mL	
C[C@H]1[C@@H](O)O[C@@H]2O[C@@]3(C)CC[C@H]4[C@H](C)CC[C@@H]1[C@@]24OO3 [ARTENIMOL]				clearance [5]: 72 mL/min/kg; Vd [10]: 3 L/kg
CC(C)(N)CNC(=O)C[C@H]1CC[C@]2(CC1)OO[C@]1(O2)C2CC3CC(C2)CC1C3.Cc1ccc(S(=O)(=O)O)cc1 [ARTEROLANE]	99.9%	1 ng/mL	0.91 ng/mL	Activity [12]: Not Active; half-life [4]: 76 min; Activity [13]: Non-toxic; clearance [5]: 141 mL/min/kg; Survival [6]: 11.4 days; chromatographic logD [19]: 2.9; Activity [14]: Non-toxic; Activity [15]: Non-toxic; clearance [11]: 62 mL/min/kg; Activity [16]: Not Active; bioavailability [7]: 26%; Activity [17]: Non-toxic; Activity [8]: 0%; Activity [9]: >99.9%; Vd [10]: 16 L/kg; Activity [18]: Not Active
C[C@H]1[C@H](OC(=O)CCC(=O)O)O[C@@H]2O[C@@]3(C)CC[C@H]4[C@H](C)CC[C@@H]1[C@@]24OO3 [ARTESUNATE]				Activity [13]: Non-toxic; Survival [6]: 9.2 days; Activity [14]: Non-toxic; Activity [15]: Non-toxic; Activity [17]: Non-toxic; Activity [9]: 70%
CCN(CC)CCCC(C)Nc1ccnc2cc(Cl)ccc12 (stereo not drawn) [CHLOROQUINE]				Survival [6]: 9.4 days
OC(c1cc(C(F)(F)F)nc2c(C(F)(F)F)cccc12)C1CCCCN1 (stereo not drawn) [MEFLOQUINE]				Survival [6]: 15.8 days; Activity [9]: 99%
